Activity calls are given as the source filed them. No cut-off for these calls is given here.
target: Kappa-type opioid receptor (Rattus norvegicus, UniProt P34975); experiment: (§1) Displacement of [3H]U69593 from kappa opioid receptor in rat brain homogenate after 1 hr by liquid scintillation counting; type: tissue-based
Sequence (P34975 whole entry): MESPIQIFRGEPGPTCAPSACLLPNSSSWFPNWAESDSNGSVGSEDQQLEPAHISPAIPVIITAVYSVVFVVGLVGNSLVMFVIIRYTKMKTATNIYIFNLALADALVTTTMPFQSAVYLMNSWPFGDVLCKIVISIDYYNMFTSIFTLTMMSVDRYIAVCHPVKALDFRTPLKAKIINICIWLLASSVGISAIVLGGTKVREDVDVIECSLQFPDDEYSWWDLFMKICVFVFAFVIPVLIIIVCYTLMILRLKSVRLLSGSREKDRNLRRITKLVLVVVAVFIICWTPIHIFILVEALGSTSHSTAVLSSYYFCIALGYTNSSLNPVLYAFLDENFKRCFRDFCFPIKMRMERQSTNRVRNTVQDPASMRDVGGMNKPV

Row | SMILES | Ki [µM]
1 | CN(CCOCCCc1ccccc1)Cc1ccccc1 | > 10
2 | CN(CCOC/C=C/c1ccccc1)CCc1ccccc1 | > 10
3 | CN(CCCc1ccccc1)CCOCCCc1ccccc1 | > 10
4 | CCCCN(CCCC)CCOCCCc1ccccc1 | > 10
5 | CCCCN(CCCC)CCOC/C=C/c1ccccc1 | > 10
6 | CN(CCCc1ccccc1)CCOC/C=C/c1ccccc1 | > 10
7 | CN(CCOCCCc1ccccc1)CCc1ccccc1 | > 10
8 | CN(CCOC/C=C/c1ccccc1)Cc1ccccc1 | > 10

target: Kappa-type opioid receptor (Rattus norvegicus) (UniProt P34975); experiment: as §1; type: tissue-based
Sequence (P34975 whole entry): as above

Row | SMILES | Activity
9 | C=CCN(CC=C)CCOCCCc1ccccc1 | inactive
10 | C=CCN(CC=C)CCOC/C=C/c1ccccc1 | inactive
11 | C(=C\c1ccccc1)/COCCN1CCCC1 | inactive
12 | C(=C\c1ccccc1)/COCCN1CCCCC1 | inactive
13 | c1ccc(CCCOCCN2CCCCC2)cc1 | inactive
14 | c1ccc(CCCOCCN2CCCC2)cc1 | inactive
15 | c1ccc(CCCOCCN2CCCCCC2)cc1 | inactive

target: Delta-type opioid receptor (Rattus norvegicus) (UniProt P33533); experiment: (§2) Displacement of [3H]DPDPE from delta opioid receptor in rat brain homogenate after 1 hr by liquid scintillation counting; type: tissue-based
Sequence (P33533 whole entry): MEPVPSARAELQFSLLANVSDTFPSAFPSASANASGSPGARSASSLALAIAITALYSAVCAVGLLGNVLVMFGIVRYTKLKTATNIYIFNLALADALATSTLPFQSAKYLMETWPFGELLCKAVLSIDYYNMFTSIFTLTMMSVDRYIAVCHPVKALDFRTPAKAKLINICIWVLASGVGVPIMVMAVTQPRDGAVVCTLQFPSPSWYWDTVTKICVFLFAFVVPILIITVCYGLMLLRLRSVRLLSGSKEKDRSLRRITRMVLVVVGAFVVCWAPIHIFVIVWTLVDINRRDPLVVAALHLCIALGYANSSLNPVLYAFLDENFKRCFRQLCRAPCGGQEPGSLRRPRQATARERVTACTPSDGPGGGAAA

Row | SMILES | Activity
16 | C=CCN(CC=C)CCOCCCc1ccccc1 | inactive
17 | C=CCN(CC=C)CCOC/C=C/c1ccccc1 | inactive
18 | C(=C\c1ccccc1)/COCCN1CCCC1 | inactive
19 | C(=C\c1ccccc1)/COCCN1CCCCC1 | inactive
20 | c1ccc(CCCOCCN2CCCCC2)cc1 | inactive
21 | c1ccc(CCCOCCN2CCCC2)cc1 | inactive
22 | c1ccc(CCCOCCN2CCCCCC2)cc1 | inactive

target: Delta-type opioid receptor (Rattus norvegicus, UniProt P33533); experiment: as §2; type: tissue-based
Sequence (P33533 whole entry): as above

Row | SMILES | Ki [µM]
23 | CN(CCOCCCc1ccccc1)Cc1ccccc1 | > 10
24 | CN(CCOC/C=C/c1ccccc1)CCc1ccccc1 | 6.85
25 | CN(CCCc1ccccc1)CCOCCCc1ccccc1 | 6.65
26 | CCCCN(CCCC)CCOCCCc1ccccc1 | > 10
27 | CCCCN(CCCC)CCOC/C=C/c1ccccc1 | > 10
28 | CN(CCCc1ccccc1)CCOC/C=C/c1ccccc1 | > 10
29 | CN(CCOC/C=C/c1ccccc1)Cc1ccccc1 | > 10

target: Mu-type opioid receptor (Rattus norvegicus, UniProt P33535); experiment: (§3) Displacement of [3H]DAMGO from mu opioid receptor in rat brain homogenate after 1 hr by liquid scintillation counting; type: tissue-based
Sequence (P33535 whole entry): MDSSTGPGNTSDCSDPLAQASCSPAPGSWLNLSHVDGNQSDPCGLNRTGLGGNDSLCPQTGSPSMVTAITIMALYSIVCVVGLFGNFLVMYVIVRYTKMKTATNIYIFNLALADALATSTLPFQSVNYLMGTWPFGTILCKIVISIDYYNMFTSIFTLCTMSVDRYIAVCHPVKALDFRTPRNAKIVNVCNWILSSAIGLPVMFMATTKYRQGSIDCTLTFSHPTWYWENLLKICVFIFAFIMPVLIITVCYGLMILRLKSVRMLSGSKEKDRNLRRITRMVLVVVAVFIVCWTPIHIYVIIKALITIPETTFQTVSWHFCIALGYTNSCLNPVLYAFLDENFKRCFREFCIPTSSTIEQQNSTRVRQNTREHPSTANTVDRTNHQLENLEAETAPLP
How it was run: (§4)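 Competition with 12 concentrations of test compound, 1 h at 25°C; terminated by rapid vacuum filtration through GF/B filters presoaked in 0.5% polyethyleneimine. Bound radioactivity counted by liquid scintillation; Ki by Cheng-Prusoff.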

Row | SMILES | Ki [µM]
30 | CCN(CC)C(=O)COCCCc1ccccc1 | > 10
31 | CN(CCOCCCc1ccccc1)Cc1ccccc1 | 2.76
32 | CCN(CC)CCOCCCc1ccccc1 | > 10
33 | CN(C)CCOC/C=C/c1ccccc1 | > 10
34 | C=CCN(CC=C)CCOCCCc1ccccc1 | > 10
35 | CN(CCOC/C=C/c1ccccc1)CCc1ccccc1 | 1.68
36 | CCCN(CCC)CCOCCCc1ccccc1 | > 10
37 | CN(CCCc1ccccc1)CCOCCCc1ccccc1 | 1.52
38 | CCCCN(CCCC)CCOCCCc1ccccc1 | 2.49
39 | C=CCN(CC=C)CCOC/C=C/c1ccccc1 | > 10
40 | CCCN(CCC)CCOC/C=C/c1ccccc1 | > 10
41 | C(=C\c1ccccc1)/COCCN1CCCCCC1 | > 10
42 | CCN(CC)C(=O)COC/C=C/c1ccccc1 | > 10
43 | CCCCN(CCCC)CCOC/C=C/c1ccccc1 | 2.49
44 | CCN(CC)CCOC/C=C/c1ccccc1 | > 10
45 | CN(C)CCOCCCc1ccccc1 | > 10
46 | CN(CCOCCCc1ccccc1)CCc1ccccc1 | 2.31
47 | CN(CCOC/C=C/c1ccccc1)Cc1ccccc1 | 3.04

target: Mu-type opioid receptor (Rattus norvegicus) (UniProt P33535); experiment: as §3; type: tissue-based; how it was run: as §4
Sequence (P33535 whole entry): as above

Row | SMILES | Activity
48 | C(=C\c1ccccc1)/COCCN1CCCC1 | inactive
49 | C(=C\c1ccccc1)/COCCN1CCCCC1 | inactive
50 | c1ccc(CCCOCCN2CCCCC2)cc1 | inactive
51 | c1ccc(CCCOCCN2CCCC2)cc1 | inactive
52 | c1ccc(CCCOCCN2CCCCCC2)cc1 | inactive
